Screening data deposited in PubChem BioAssay by Sanford-Burnham Center for Chemical Genomics.
Apaf1 inhib: blocks human Apaf-1 apoptosome activity | reconstituted apoptosome caspase-3 activity, DEVD-Rh110 fluorescence | AID 489030 | O14727 | inhibition, % at 20 µM | hit rate 0.71% among 330,000; active means inhibition of at least 40% at 20 µM;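 further: plate controls were DMSO wells for no effect and DEVD-CHO caspase inhibitor wells for full effect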
Target sequence (O14727 whole entry, looked up): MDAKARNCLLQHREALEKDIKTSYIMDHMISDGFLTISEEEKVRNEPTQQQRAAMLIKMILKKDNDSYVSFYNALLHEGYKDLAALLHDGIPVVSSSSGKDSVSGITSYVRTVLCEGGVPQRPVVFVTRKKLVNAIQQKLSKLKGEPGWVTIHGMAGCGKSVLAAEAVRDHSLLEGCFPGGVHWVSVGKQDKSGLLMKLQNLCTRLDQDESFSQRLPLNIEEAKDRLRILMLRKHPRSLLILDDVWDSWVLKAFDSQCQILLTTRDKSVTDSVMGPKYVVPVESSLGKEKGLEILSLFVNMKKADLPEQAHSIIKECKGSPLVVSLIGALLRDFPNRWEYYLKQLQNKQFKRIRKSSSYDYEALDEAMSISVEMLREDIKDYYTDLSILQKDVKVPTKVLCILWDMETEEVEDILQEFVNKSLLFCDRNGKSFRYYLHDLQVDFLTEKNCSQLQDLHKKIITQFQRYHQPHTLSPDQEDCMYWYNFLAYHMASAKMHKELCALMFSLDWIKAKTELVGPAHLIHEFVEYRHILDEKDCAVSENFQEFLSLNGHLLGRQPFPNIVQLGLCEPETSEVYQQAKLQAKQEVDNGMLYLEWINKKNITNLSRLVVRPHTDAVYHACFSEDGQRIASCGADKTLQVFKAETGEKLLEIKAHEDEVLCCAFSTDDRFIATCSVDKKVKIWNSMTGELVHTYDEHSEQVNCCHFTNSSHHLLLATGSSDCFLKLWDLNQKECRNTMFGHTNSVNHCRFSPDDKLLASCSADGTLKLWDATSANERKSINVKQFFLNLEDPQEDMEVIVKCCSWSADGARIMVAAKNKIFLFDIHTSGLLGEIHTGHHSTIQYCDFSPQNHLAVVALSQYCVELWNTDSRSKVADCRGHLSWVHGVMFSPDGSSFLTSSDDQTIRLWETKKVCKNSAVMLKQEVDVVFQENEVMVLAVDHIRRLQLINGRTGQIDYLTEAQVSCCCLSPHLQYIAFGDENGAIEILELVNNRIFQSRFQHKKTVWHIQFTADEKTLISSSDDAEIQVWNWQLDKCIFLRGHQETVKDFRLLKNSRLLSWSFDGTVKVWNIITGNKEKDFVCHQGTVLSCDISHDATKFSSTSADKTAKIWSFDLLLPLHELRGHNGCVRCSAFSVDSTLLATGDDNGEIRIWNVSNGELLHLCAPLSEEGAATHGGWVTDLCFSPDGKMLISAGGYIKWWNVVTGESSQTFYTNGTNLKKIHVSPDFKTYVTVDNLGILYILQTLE
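Assay system – apoptosome proteins · Medium – Hepes buffer, pH 7.5 · Also added – cytochrome c with DEVD-Rh110 · Timing – 30 min compound preincubation, 50 min activation, room temperature · Detection – Rh110 fluorescence, excitation 480 nm, emission 540 nm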
UBC13 inh: human UBC13 polyubiquitination inhibition; UBC13 polyubiquitin chain formation, TR-FRET; P61088; AID 485273; inhibition, % at 20 µM; hit rate 0.47% among 330,000; in the data active means inhibition above about 45%, passing the limit was not always enough; inconclusive means no clear call, values can overlap the other calls
CHOP UPR activ: activators of apoptotic arm of unfolded protein response (CHOP). CHO-CHOP luciferase reporter, UPR activation, luminescence; percent of tunicamycin response over DMSO baseline. activation, % at 10 µM. hit rate 0.34% among 330,000. AID 449763;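 active means at 10 µM dose, activation of 40% or more, normalized to positive control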;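 further: 100% = tunicamycin at 10 µg/mL and 0% = DMSO alone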
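Assay system: CHO-CHOP cells, stable luciferase reporter of PERK-eIF2a-CHOP signalling / Buffer or medium: F12 plus 10% serum / Compound dosing: one dose, 10 µM in 0.5% DMSO / Times: 6 h compound treatment, 37 °C / Technique: luciferase luminescence / Read-out: % reporter activation, DMSO baseline versus tunicamycin full activation / Benchmarks: tunicamycin and DMSO controls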
Mdm2 MdmX PPI: human Mdm2/MdmX binding inhibition | O15151+Q00987 | SaOS-2 split-luciferase Mdm2/MdmX complementation, luminescence | inhibition, % at 8 µM | hit rate 3% among 330,000 | AID 485346;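 active means inhibition of at least 50% at 8 µM in the primary screen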
XBP1 UPR activ: activators of adaptive arm of unfolded protein response (XBP1); activation, % at 20 µM; hit rate 0.33% among 330,000; CHO-XBP1 luciferase reporter, IRE1-XBP1 UPR activation, luminescence; percent of tunicamycin response, DMSO as zero; AID 463104;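 active means versus positive control, 20 µM dose yields 30% or more activation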;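 further: 100% = tunicamycin at 10 µg/mL and 0% = DMSO only wells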
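Material: CHO-XBP1 cells stably carrying IRE1-XBP1-driven luciferase reporter / Amount: 1000 cells per well / Compound: 20 µM, 1% DMSO / Times: 6 h treatment, 37 °C / Detection: luciferase luminescence / Measure: % activation of reporter signal versus tunicamycin and DMSO controls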
Mdm2 MdmX conf: confirmation of human Mdm2/MdmX interaction inhibitors; hit rate 55% among 10,000; AID 489028; shares compounds with Mdm2 MdmX PPI; Mdm2-MdmX binding, luminescent assay; inhibition, % at 8 µM; in the data active means inhibition above about 40%
FLuc counter: inhibits full-length luciferase, flagging false Mdm2/MdmX hits; shares compounds with Mdm2 MdmX PPI; hit rate 77% among 6,200; inhibition, % at 8 µM; SaOS-2 full-length luciferase counterscreen, luminescence;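 active means mean inhibition at 8 µM reaching about 37%, which flags the compound as non-specific, limit read from the data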;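 further: p53-null SaOS-2 cells with luciferase driven by a doxycycline-inducible promoter; compound on cells about two nights before reading with doxycycline added after day one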
* marks the source's active call; other numbers are inactive results; ? = inconclusive; . = no result shown. Sampled rows, rich in hits. Any-hit rate of the full collection: about 4.1%.

SMILES	Apaf1 inhib	UBC13 inh	CHOP UPR activ	Mdm2 MdmX PPI	XBP1 UPR activ	Mdm2 MdmX conf	FLuc counter
CCCOc1ccc(C(=O)C(CN2CCOCC2)c2ccccc2)cc1 (configuration not stated)	14	-3	33	91*	12	84*	26
CCOC(=O)c1[nH]c(C)c(C(=O)OCC(=O)NCc2ccc(OC)c(OC)c2)c1C	5	-2	0	12	-2	.	.
CCOc1cc(/C=C2/NC(=O)N(CC(=O)Nc3cccc(C)c3)C2=O)ccc1O	15	-18	0	-23	1	.	.
CN(CC(=O)Nc1ccc(F)cc1)C(=O)CCc1nc2sc3c(c2c(=O)[nH]1)CCCC3	17	3	1	14	0	.	.
N#Cc1ccccc1NC(=O)CSc1nnc(-c2ccncc2)o1	3	1	-1	23	-1	.	.
Cn1c(=N)n(CC(=O)c2ccc(Cl)c(Cl)c2)c2ccccc21	11	19	2	78*	-2	73*	145*
O=C(/C=C/C(=O)NCc1cccs1)NCc1cccs1	-21	3	1	62*	5	4	.
Cc1c(Cl)cccc1NC(=S)N1CCN(C(=O)C2CCCO2)CC1 (configuration not stated)	0	7	-1	-6	-1	.	.
Cc1[nH]n(-c2ccccc2)c(=O)c1N=Nc1ccc(C(N)=O)cc1	8	-32	-1	18	3	.	.
CCOc1ccc(NC(=O)CN(C)C(=O)c2cc3c(s2)CCC(C)C3)cc1OCC (configuration not stated)	17	2	-2	17	-3	.	.
CC(C)(C)c1ccc(/C=C2\SC(=O)N(CCNC(=O)c3cccc(S(=O)(=O)N4CCOCC4)c3)C2=O)cc1	17	-12	-3	70*	-6	76*	86*
Cc1ccc(N2C(=O)C3C4C=CC(CC4)C3C2=O)c([N+](=O)[O-])c1 (configuration not stated)	6	-2	0	-15	-2	.	.
CCCCC1CCC(c2ccc(C(N)=O)cc2)CC1 (configuration not stated)	-5	-3	-1	0	0	.	.
CC(=O)c1ccc(-n2c(C)c(C(C)=O)c3cc(O)ccc32)cc1	1	8	-2	62*	0	65*	48*
CC1=CC[C@@]23CCCN2C(=O)CCC[C@H]3C1	4	.	4	-8	1	.	.
CCOC(=O)/C(=N\Nc1ccccc1)P(=O)(c1ccccc1)c1ccccc1	12	0	2	18	-2	.	.
O=C(Nc1cc(-c2nc3ncccc3o2)ccc1Cl)c1ccc([N+](=O)[O-])o1	7	-11	4	17	6	.	.
O=C(NCc1ccccc1)C(c1ccc(Cl)cc1)N(C(=O)c1csnn1)C1CC1 (configuration not stated)	9	0	-2	8	-8	.	.
O=C(N=Nc1c(O)n(Cc2ccccc2)c2ccccc12)c1ccc(O)cc1	13	-8	6	-148	7	.	.
COc1ccc(/C=N\NC(=O)c2cccc(F)c2)cc1COc1ccccc1	12	-9	4	58*	23	64*	75*
OCc1ccc(O)c2ncccc12	-3	-12	1	86*	-2	82*	43*
COc1ccc(Nc2oc(COc3ccccc3OC)nc2C#N)cc1	0	-5	3	68*	-2	64*	72*
O=[N+]([O-])c1ccc(N=Nc2c(O)[nH]c3ccc(F)cc23)cc1	21	-73	8	54*	17	-44	.
Cn1cccc1CNCC(O)c1ccccc1 (configuration not stated)	-11	5	-1	-3	1	.	.
O=[N+]([O-])c1cccnc1N1CCC(c2cc(-c3ccc(Cl)cc3)n[nH]2)CC1	28	-2	2	54*	0	1	.
SMILES	Apaf1 inhib	UBC13 inh	CHOP UPR activ	Mdm2 MdmX PPI	XBP1 UPR activ	Mdm2 MdmX conf	FLuc counter
Cc1cccc(OCC(O)Cn2c(=N)n(CCN3CCCCC3)c3ccccc32)c1 (configuration not stated)	4	16	-1	53*	2	46*	61*
CCN(CC)S(=O)(=O)c1ccc(N2CCc3ccccc3C2)nc1	25	-2	15	33	-2	.	.
O=C(COC(=O)[C@@H]1CC(O)CN1S(=O)(=O)c1ccc2c(c1)OCCO2)NCc1ccc(F)cc1 (some centres not stated)	8	-14	0	3	-2	.	.
CCOC(=O)c1sc2nc(C)nc(Nc3ccccc3)c2c1C	-1	11	0	14	0	.	.
CCc1c(C(=O)NC2CCCc3ccccc32)[nH]c(C)c1C(C)=O (configuration not stated)	3	-2	0	85*	-5	65*	52*
COc1ccc(OC)c(NC(=O)CS(=O)(=O)Cc2ccccc2)c1	6	-6	1	6	-4	.	.
COc1ccc(CN2CCNC(=O)C2CC(=O)NCCCC2CCCC2)c(F)c1 (configuration not stated)	8	-2	2	2	1	.	.
Cc1nc2ccc(NC(=O)c3nn(CC(C)C)c(=O)c4ccccc34)cc2s1	17	16	1	77*	0	86*	51*
CC1CN(c2sc(S(C)(=O)=O)nc2S(=O)(=O)c2ccc(Cl)cc2)CC(C)O1 (configuration not stated)	5	0	1	27	-4	.	.
COc1ccccc1-c1cc(C(F)(F)F)nc(S(=O)(=O)CCCC(=O)Nc2cc(C)on2)n1	16	10	20	100*	-7	99*	33
O=C(NC1CC1)c1ccc2c(c1)S(=O)(=O)c1cc(Cl)ccc1C2=O	17	0	3	95*	-2	94*	38*
Cc1ccccc1S(=O)(=O)Cc1ccc(C(=O)N2CCN(c3cccc(C)c3C)CC2)o1	17	1	-2	57*	3	68*	50*
CC(CN1CCN(C)CC1)OC(=O)c1ccc(Cl)cc1 (configuration not stated)	1	1	2	10	3	.	.
COC(=O)N1C(=O)[C@@](Cc2ccccc2)(c2ccccc2)N1C(=O)OC	8	-2	0	61*	-4	50*	57*
C#CCOCCOCCOCCNc1nc(N2CCN(C(=O)C([C@@H](C)O)n3cc([C@@H](N)CCCCN)nn3)CC2)nc(N2CCN(C(=O)[C@H](CC(N)=O)n3cc(C(N)[C@@H](C)CC)nn3)CC2)n1 (some centres not stated)	0	21	-1	4	-1	.	.
COc1ccc(OCC(=O)NC2CC(C)(C)NC(C)(C)C2)cc1	-22	7	-2	19	-4	.	.
N#Cc1sc2nccc(Nc3ccccc3)c2c1N	2	-7	-1	92*	-5	78*	49*
COc1cc2cc(C(=O)Nc3ccc4c(c3)OCCO4)[nH]c2cc1OC	5	-11	-5	65*	-7	48*	71*
O=[N+]([O-])c1ccc(N=NN(CCO)CCO)cc1	-4	-1	0	-2	-1	.	.
